KCNQ1 inh: blocks the human KCNQ1 potassium channel; P51787; CHO-K1 KCNQ1, FluxOR thallium flux fluorescence; active compounds read high; B-score at 10 µM; 310,000 compounds, 1.3% hits;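 active = compounds whose thallium flux B-score, printed positive for inhibition, exceeds three library SD while starting fluorescence stays within three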;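 also: channel opened by potassium depolarization with thallium stimulus after 20 min compound exposure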
hERG rescue: compounds protecting human hERG from proarrhythmic drug block. 310,000 compounds, 0.51% hits. AID 1511. Q12809. CHO-hERG, FluxOR thallium flux, dofetilide IC70 present. activation (rescue from dofetilide block), less the hit threshold, % at 10 µM;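 active = activation above the mean of controls blocked by dofetilide plus 5 SD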;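 also: thallium influx through hERG after potassium depolarization seen as dye fluorescence rise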
KCNQ1 act: potentiators or activators of human KCNQ1 potassium channel | P51787 | CHO-K1 KCNQ1, thallium flux FluxOR fluorescence; active compounds read high | B-score at 10 µM | 310,000 compounds, 0.35% hits;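 active = fluorescence ratio B-score, a plate-corrected score, at least three library SD, with initial intensity B-score within 5 SD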
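Schedule – 37 °C overnight plating, 90-min dark dye load, 20-min compound pretreatment · System – stable KCNQ1 CHO-K1 line · Probe or stimulus – thallium- and potassium-containing depolarizing buffer · Measured by – kinetic FluxOR fluorescence, 10 s baseline plus 110 s post-stimulus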
Kir21 block: blocks the mouse Kir2.1 inward-rectifier potassium channel; HEK293-Kir2.1, FluxOR thallium flux fluorescence; active compounds read low; 310,000 compounds, 0.85% hits; B-score at 10 µM; P35561; AID 1672;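 active = fluorescence ratio B-score at or below minus 3 SD of library scores, with starting-brightness B-score within 2 SD, cut at about -4.2 in these data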;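 also: channel flux triggered by added potassium and thallium sulfate stimulus; B-score of peak minus minimum fluorescence over baseline after thallium stimulus; more negative B-score means stronger Kir2.1 block with less thallium influx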
KCNK9 block: inhibitors of human KCNK9 two-pore domain potassium channel. HEK293 KCNK9, FluxOR thallium flux fluorescence; active compounds read low. 310,000 compounds, 1.2% hits. Q9NPC2. B-score at 10 µM;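 active = ratio B-score over 3 SD below the library mean, with starting fluorescence within 5 SD of its mean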;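 also: negative B-score means less thallium flux so channel inhibition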
KCNK3 inh: human KCNK3 channel inhibition, primary screen. B-score at 10 µM. 340,000 compounds, 0.84% hits. CHO-KCNK3 thallium flux, FluxOR fluorescence; active compounds read low. O14649;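 active = B-score under library mean minus 4 SD, starting fluorescence ratio at most library mean plus 5 SD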;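 also: more negative B-score means stronger inhibition of thallium flux through KCNK3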
KCNK3 inh conf: human KCNK3 channel inhibition, confirmation assay; shares compounds with KCNK3 inh; 2,400 compounds, 99% hits; ratio percent of control, % at 10 µM; CHO-KCNK3 thallium flux, FluxOR fluorescence; 0% buffer, 100% carvedilol maximal block;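 active = ratio percent of control, averaged over triplicates, above buffer control mean plus 5 SD, cut at about 64% in these data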;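 also: ratio is the fluorescence rise from min to max over baseline after thallium stimulus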
KCNK3 uninduced: counter-screen for KCNK3 inhibitors: effect in non-induced cells; non-induced KCNK3 parental cells, FluxOR thallium flux; active compounds read low; AID 651747; thallium flux ratio (lower = more inhibition) at 10 µM; 2,400 compounds, 40% hits; shares compounds with KCNK3 inh;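 active = thallium flux ratio, averaged over three wells, more than 5 SD below the buffer control mean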;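 also: host cells are CHO cells without KCNK3 induction; ratio is peak minus trough fluorescence over baseline then normalized to buffer controls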
An asterisk follows results filed as active; i = inactive; / = no result shown. In the library only some 3.8% were active in any assay of this set; here they are far more common.

SMILES	KCNQ1 inh	hERG rescue	KCNQ1 act	Kir21 block	KCNK9 block	KCNK3 inh	KCNK3 inh conf	KCNK3 uninduced
COC(=O)c1sccc1NC(=O)c1ccc(C(C)C)cc1	i	-10	i	-1.8	i	-11*	100*	i
O=C(/C=C\c1ccc2c(c1)OCO2)Nc1c2c(nn1-c1ccc(Cl)cc1)CSC2	i	-10	i	-0.67	-7*	-8.9*	65*	i
O=C(NC(=S)Nc1ccccc1C(=O)O)c1cncc(Br)c1	i	-3	i	-0.24	i	i	/	/
CCN(C(=O)COC(=O)CCc1ccccc1)c1ccccc1	i	-4	i	0.73	i	-9.5*	81*	i
CCOC(=O)c1c(NC(=O)COC(=O)C2CC2C)sc(C)c1C (centres undefined)	i	-15	i	-0.18	-8.1*	-10*	110*	i
COc1cccc2cc(C(C)N(CCCN3CCOCC3)C(=S)Nc3ccc(C)c(C)c3)oc12 (centres undefined)	i	-14	i	-0.13	i	-9.3*	89*	i
Cc1[nH]c2ccccc2c1SCCNC(=O)c1ccc(Br)o1	i	-18	i	-1.5	i	-9*	97*	i
Cc1ccc(-n2ncc3c2CCCC3NC(=O)c2ccoc2)cc1C (centres undefined)	i	-8	i	-1.4	i	i	/	/
O=C(N/N=C/c1cccs1)c1ccc(NC(=O)c2ccccc2Cl)cc1	i	-6	i	0.7	i	i	/	/
Cc1ccc(S(=O)(=O)c2c(CO)c(-c3ccccc3)nn2C)cc1	i	-13	i	-0.34	i	i	/	/
CCc1ccc2c(CN3CCc4ccccc43)cc(=O)oc2c1	i	-8	i	-0.32	i	-13*	83*	i
O=C(Cn1cnc([N+](=O)[O-])n1)c1ccccc1	i	-1	i	0.17	i	i	/	/
COc1ccccc1C(=O)Nc1c(C(=O)N(CCN(C)C)Cc2ccco2)oc2ccccc12	i	-31	i	-3.7	i	-11*	125*	0.14*
COc1ccc2nc(Nc3nc(CSc4nnnn4-c4ccccc4)cc(=O)[nH]3)nc(C)c2c1	i	-17	i	-0.23	i	i	/	/
O=C(CSc1n[nH]c(=O)n1-c1ccccc1)N1CCOCC1	i	-3	i	-0.14	i	i	/	/
O=C(NCc1ccccc1F)Nc1ccc([N+](=O)[O-])cc1	i	-23	i	-0.02	i	i	/	/
Cc1sc(NC(=O)C2C3C=CC(C3)C2C(=O)O)c(C(N)=O)c1-c1ccc(C(C)C)cc1 (centres undefined)	i	-12	i	1.7	i	i	/	/
Cn1c2ccccc2c2cc(/C=N/NC(=O)c3cc(O)cc(O)c3)ccc21	i	-7	i	-1.1	i	i	/	/
COc1ccc(N2C(=O)CSC23C(=O)N2CCCc4cccc3c42)cc1 (centres undefined)	i	-12	i	-2.7	i	i	/	/
CCOC(=O)c1c(NC(=O)C2CCCO2)sc(C)c1C (centres undefined)	i	1	i	1.1	i	-11*	109*	i
COc1ccc(C)cc1N(C(=O)c1ccco1)C(C(=O)NC1CCCC1)c1cc(OC)c(OC)c(OC)c1 (centres undefined)	i	-11	i	-0.08	i	i	/	/
CCC(=O)/C=C1/Sc2ccccc2N1CC	i	-4	i	0.82	i	i	/	/
Cc1ccc(-c2cc(C(=O)N/N=C/c3c(C)nn(-c4ccccc4)c3C)n[nH]2)s1	i	-15	i	1.4	i	-9.1*	130*	0.13*
CC1Cc2ccccc2N1Cc1cccc([N+](=O)[O-])c1 (centres undefined)	i	-7	i	0.16	i	-13*	109*	i
O=C1c2cccc3cccc(c23)C(=O)N1CC1CCN(CC(O)COc2ccc3ccccc3c2)CC1 (centres undefined)	i	-17	i	-1.6	i	-9.9*	101*	0.15*
